From ChEMBL document CHEMBL3091318, “Potent and broad-spectrum antibacterial activity of indole-based bisamidine antibiotics: synthesis and SAR of novel analogs of MBX 1066 and MBX 1090” (2013)
In brackets after ≈: the same amount, converted by molar mass.

Key:
Assay type in all cases: functional
Bacillus anthracis = assay: Antimicrobial activity against Bacillus anthracis Sterne after 16 to 20 hrs by broth microdilution method
Outline: (§1)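 CLSI broth microdilution. Log-phase cultures in cation-adjusted Mueller–Hinton broth were seeded at 1×10^5 CFU/mL and incubated at 37 °C with shaking for 16–20 h. Compounds were diluted from DMSO stocks to a final 1% DMSO. Growth was read as OD600, and MIC was taken as the lowest concentration with no apparent growth. At least 3 runs were done, and the average MIC is reported in μg/ml.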

Pseudomonas aeruginosa [1] = assay: Antimicrobial activity against efflux pump mexAB-oprM-deficient Pseudomonas aeruginosa PAO1 after 16 to 20 hrs by broth microdilution method
Outline: (§2)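 CLSI broth microdilution. Log-phase cultures grown in cation-adjusted Mueller–Hinton broth and seeded at 1×10^5 CFU/mL. Plates incubated at 37 °C with shaking for 16–20 h. DMSO stocks of compound were diluted into medium to 1% DMSO final. Growth was read as OD600. MIC (μg/ml) is the lowest concentration with no apparent growth, averaged over at least 3 assays.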

Pseudomonas aeruginosa [2] = assay: Antimicrobial activity against efflux pump-positive Pseudomonas aeruginosa PAO1 ATCC BAA-47 after 16 to 20 hrs by broth microdilution method; outline: as §2
Enterococcus faecalis [3] = assay: Antimicrobial activity Enterococcus faecalis ATCC 29212 after 16 to 20 hrs by broth microdilution method; outline: as §2
Escherichia coli [4] = assay: Antimicrobial activity against efflux pump-positive Escherichia coli K-12 after 16 to 20 hrs by broth microdilution method; outline: as §2
Staphylococcus aureus [5] = assay: Antimicrobial activity against Staphylococcus aureus ATCC 25923 after 16 to 20 hrs by broth microdilution method; outline: as §1
Escherichia coli [6] = assay: Antimicrobial activity against TolC efflux-deficient Escherichia coli K-12 after 16 to 20 hrs by broth microdilution method; outline: as §2
Enterococcus faecalis [7] = assay: Antimicrobial activity vancomycin-resistant Enterococcus faecalis ATCC 51575 after 16 to 20 hrs by broth microdilution method; outline: as §1
Staphylococcus aureus [8] = assay: Antimicrobial activity methicillin-resistant against Staphylococcus aureus clinical isolate 1094 after 16 to 20 hrs by broth microdilution method
Klebsiella pneumoniae = assay: Antimicrobial activity against Klebsiella pneumoniae ATCC 13882 after 16 to 20 hrs by broth microdilution method; outline: as §2
Acinetobacter baumannii = assay: Antimicrobial activity against Acinetobacter baumannii ATCC 19606 after 16 to 20 hrs by broth microdilution method; outline: as §2
Haemophilus influenzae = assay: Antimicrobial activity against Haemophilus influenzae ATCC 10211 after 16 to 20 hrs by broth microdilution method
Outline: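 Broth microdilution per CLSI in Haemophilus Test Medium at 37 °C under 5% CO₂ for 16–20 h, seeded at 1×10^5 CFU/mL. Compound was added from DMSO stocks to 1% DMSO final. Growth was read as OD600. MIC (μg/ml) is the lowest concentration without apparent growth, averaged from at least 3 runs.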

Compound	MIC (Bacillus anthracis)	MIC (Pseudomonas aeruginosa [1])	MIC (Pseudomonas aeruginosa [2])	MIC (Enterococcus faecalis [3])	MIC (Escherichia coli [4])	MIC (Staphylococcus aureus [5])	MIC (Escherichia coli [6])	MIC (Enterococcus faecalis [7])	MIC (Staphylococcus aureus [8])	MIC (Klebsiella pneumoniae)	MIC (Acinetobacter baumannii)	MIC (Haemophilus influenzae)
N/C(=N\O)c1ccc2cc(-c3ccc(-c4cc5ccc(/C(N)=N\O)cc5[nH]4)cc3)[nH]c2c1	0.16 µg/mL (≈ 0.377 µM)	> 80 µg/mL	> 80 µg/mL	2.5 µg/mL (≈ 5.89 µM)	> 80 µg/mL	0.31 µg/mL (≈ 0.73 µM)	0.63 µg/mL (≈ 1.48 µM)	1.25 µg/mL (≈ 2.94 µM)	1.25 µg/mL (≈ 2.94 µM)	> 80 µg/mL	–	–
CCOC(=N)c1ccc2cc(-c3ccc(-c4cc5ccc(C(=N)OCC)cc5[nH]4)cc3)[nH]c2c1.Cl	2.5 µg/mL	> 80 µg/mL	> 80 µg/mL	2.5 µg/mL	–	0.63 µg/mL	–	10 µg/mL	5 µg/mL	> 80 µg/mL	–	–
Cl.N/N=C(/N)c1ccc2cc(-c3ccc(-c4cc5ccc(/C(N)=N\N)cc5[nH]4)cc3)[nH]c2c1	0.31 µg/mL	–	10 µg/mL	0.63 µg/mL	2.5 µg/mL	0.63 µg/mL	0.63 µg/mL	0.63 µg/mL	1.25 µg/mL	1.25 µg/mL	> 80 µg/mL	–
CC(=O)O.c1cc2cc(-c3cnc(-c4cc5ccc(C6=NCCCN6)cc5[nH]4)cn3)[nH]c2cc1C1=NCCCN1	0.16 µg/mL	5 µg/mL	5 µg/mL	0.31 µg/mL	2.5 µg/mL	0.31 µg/mL	0.31 µg/mL	0.31 µg/mL	0.31 µg/mL	1.25 µg/mL	> 80 µg/mL	–
c1cc2cc(CCCc3cc4ccc(C5=NCCCN5)cc4[nH]3)[nH]c2cc1C1=NCCCN1	20 µg/mL (≈ 45.6 µM)	> 80 µg/mL	> 80 µg/mL	80 µg/mL (≈ 182 µM)	80 µg/mL (≈ 182 µM)	20 µg/mL (≈ 45.6 µM)	1.25 µg/mL (≈ 2.85 µM)	0.63 µg/mL (≈ 1.44 µM)	20 µg/mL (≈ 45.6 µM)	–	> 80 µg/mL	–
COC1CN=C(c2ccc3cc(-c4ccc(-c5cc6ccc(C7=NCC(OC)CN7)cc6[nH]5)cc4)[nH]c3c2)NC1.O=C(O)C(F)(F)F (stereo not drawn)	0.16 µg/mL	2.5 µg/mL	5 µg/mL	0.16 µg/mL	5 µg/mL	0.16 µg/mL	0.31 µg/mL	0.16 µg/mL	0.16 µg/mL	0.63 µg/mL	> 80 µg/mL	–
O=C(O)C(F)(F)F.c1cc2cc(CCc3cc4ccc(C5=NCCCN5)cc4[nH]3)[nH]c2cc1C1=NCCCN1	0.63 µg/mL	10 µg/mL	10 µg/mL	5 µg/mL	2.5 µg/mL	0.63 µg/mL	0.31 µg/mL	2.5 µg/mL	1.25 µg/mL	–	80 µg/mL	–
c1cc2cc(CCCCc3cc4ccc(C5=NCCCN5)cc4[nH]3)[nH]c2cc1C1=NCCCN1	1.25 µg/mL (≈ 2.76 µM)	40 µg/mL (≈ 88.4 µM)	40 µg/mL (≈ 88.4 µM)	2.5 µg/mL (≈ 5.52 µM)	1.25 µg/mL (≈ 2.76 µM)	0.63 µg/mL (≈ 1.39 µM)	0.16 µg/mL (≈ 0.354 µM)	0.31 µg/mL (≈ 0.685 µM)	1.25 µg/mL (≈ 2.76 µM)	–	> 80 µg/mL	–
O=C(O)C(F)(F)F.c1cc2cc(-c3ccc(-c4cc5ccc(C6=NCCN6)cc5[nH]4)o3)[nH]c2cc1C1=NCCN1	5 µg/mL	> 80 µg/mL	> 80 µg/mL	> 80 µg/mL	20 µg/mL	40 µg/mL	0.63 µg/mL	> 80 µg/mL	40 µg/mL	> 80 µg/mL	> 80 µg/mL	–
CC(=O)O.c1cc2cc(-c3cnc(-c4cc5ccc(C6=NCCN6)cc5[nH]4)cn3)[nH]c2cc1C1=NCCN1	2.5 µg/mL	> 80 µg/mL	> 80 µg/mL	20 µg/mL	20 µg/mL	5 µg/mL	0.63 µg/mL	10 µg/mL	5 µg/mL	10 µg/mL	> 80 µg/mL	–
NCc1ccc2cc(-c3ccc(-c4cc5ccc(CN)cc5[nH]4)cc3)[nH]c2c1.O=C(O)C(F)(F)F	1.25 µg/mL	40 µg/mL	40 µg/mL	1.25 µg/mL	5 µg/mL	0.63 µg/mL	1.25 µg/mL	1.25 µg/mL	1.25 µg/mL	2.5 µg/mL	> 80 µg/mL	–
CC(=O)O.c1cc2cc(-c3ccc(-c4cc5ccc(C6=NCCN6)cc5[nH]4)nc3)[nH]c2cc1C1=NCCN1	0.31 µg/mL	> 80 µg/mL	> 80 µg/mL	0.31 µg/mL	2.5 µg/mL	0.31 µg/mL	0.63 µg/mL	0.31 µg/mL	0.31 µg/mL	2.5 µg/mL	> 80 µg/mL	–
FC1CN=C(c2ccc3cc(-c4ccc(-c5cc6ccc(C7=NCC(F)CN7)cc6[nH]5)cc4)[nH]c3c2)NC1.O=C(O)C(F)(F)F (stereo not drawn)	0.08 µg/mL	0.31 µg/mL	1.25 µg/mL	0.16 µg/mL	0.63 µg/mL	0.08 µg/mL	0.31 µg/mL	0.08 µg/mL	0.16 µg/mL	0.31 µg/mL	40 µg/mL	–
O=C(O)c1cn(C2CC2)c2cc(N3CCNCC3)c(F)cc2c1=O [CIPROFLOXACIN]	0.08 µg/mL (≈ 0.241 µM)	≤ 0.02 µg/mL	0.63 µg/mL (≈ 1.9 µM)	1.25 µg/mL (≈ 3.77 µM)	≤ 0.02 µg/mL	0.31 µg/mL (≈ 0.936 µM)	≤ 0.02 µg/mL	0.63 µg/mL (≈ 1.9 µM)	–	0.04 µg/mL (≈ 0.121 µM)	1.25 µg/mL (≈ 3.77 µM)	10 µg/mL (≈ 30.2 µM)
CC(=O)O.c1cc2cc(-c3ccc(-c4cc5ccc(C6=NCCCN6)cc5[nH]4)s3)[nH]c2cc1C1=NCCCN1	0.16 µg/mL	1.25 µg/mL	5 µg/mL	0.16 µg/mL	0.63 µg/mL	0.08 µg/mL	0.31 µg/mL	0.16 µg/mL	0.16 µg/mL	0.63 µg/mL	5 µg/mL	–
Cl.N=C(N)c1ccc2cc(-c3ccc(-c4cc5ccc(C(=N)N)cc5[nH]4)cc3)[nH]c2c1	0.08 µg/mL	–	10 µg/mL	0.04 µg/mL	0.63 µg/mL	0.16 µg/mL	0.16 µg/mL	0.16 µg/mL	0.31 µg/mL	0.63 µg/mL	40 µg/mL	–
NC(=O)c1ccc2cc(-c3ccc(-c4cc5ccc(C(N)=O)cc5[nH]4)cc3)[nH]c2c1	> 80 µg/mL	> 80 µg/mL	> 80 µg/mL	10 µg/mL (≈ 25.4 µM)	> 80 µg/mL	2.5 µg/mL (≈ 6.34 µM)	5 µg/mL (≈ 12.7 µM)	> 80 µg/mL	> 80 µg/mL	> 80 µg/mL	> 80 µg/mL	–
